Reference: ChEMBL document CHEMBL2413060, “Synthesis, biological evaluation and molecular docking studies of some pyrimidine derivatives” (2013)

How the values were obtained:
Format in all cases: functional
[1] = test system: Shigella flexneri; experiment: Antibacterial activity against Shigella flexneri ATCC 15391 assessed as diameter of inhibition zone at 1 mg/ml after 24 hrs by cup diffusion method (reference value: 17 mm); details: ATCC 15391, 24 h, read-out: DIZ
[2] = test system: DU-145; experiment: Cytotoxicity against human DU145 cells
[3] = test system: KM12; experiment: Cytotoxicity against human KM12 cells
[4] = test system: PC-3; experiment: Cytotoxicity against human PC3 cells assessed as growth inhibition at 10 uM; details: read-out: GI
In short: (§1)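 Single-dose screen on human tumour cell lines. Growth of treated cells is expressed as percent of untreated growth, plotted as a mean graph, and reported as percent growth inhibition.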

[5] = test system: SK-MEL-28; experiment: Cytotoxicity against human SK-MEL-28 cells
In short: (§2)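 Five-dose in vitro screen on the full sixty human tumour cell line panel. Three response parameters derived per cell line: GI50, TGI and LC50, given in μM.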

[6] = test system: NCI-H226; experiment: Cytotoxicity against human NCI-H226 cells; in short: as §2
[7] = test system: HOP-62; experiment: Cytotoxicity against human HOP62 cells assessed as growth inhibition at 10 uM; details: read-out: GI
[8] = test system: NCI-H522; experiment: Cytotoxicity against human NCI-H522 cells; in short: as §2
[9] = test system: HT-29; experiment: Cytotoxicity against human HT-29 cells
[10] = test system: SNB-19; experiment: Cytotoxicity against human SNB19 cells; in short: as §2
[11] = test system: SF-295; experiment: Cytotoxicity against human SF295 cells; in short: as §2
[12] = test system: T47D; experiment: Cytotoxicity against human T47D cells assessed as growth inhibition at 10 uM; details: read-out: GI; in short: as §1
[13] = test system: A498; experiment: Cytotoxicity against human A498 cells assessed as growth inhibition at 10 uM; details: read-out: GI
[14] = test system: SNB-75; experiment: Cytotoxicity against human SNB75 cells assessed as growth inhibition at 10 uM; details: read-out: GI; in short: as §1
[15] = test system: NCI-H522; experiment: Cytotoxicity against human NCI-H522 cells assessed as growth inhibition at 10 uM; details: read-out: GI; in short: as §1
[16] = test system: M14; experiment: Cytotoxicity against human M14 cells
[17] = test system: Hs-578T; experiment: Cytotoxicity against human Hs578T cells
[18] = test system: ACHN; experiment: Cytotoxicity against human ACHN cells
[19] = test system: NCI/ADR-RES; experiment: Cytotoxicity against human NCI/ADR-RES cells; in short: as §2
[20] = test system: Candida albicans; experiment: Antifungal activity against Candida albicans ATCC 2091 assessed as diameter of inhibition zone at 1 mg/ml after 48 hrs by cup diffusion method (reference value: 22 mm); details: ATCC 2091, 48 h, read-out: DIZ
[21] = test system: SK-MEL-5; experiment: Cytotoxicity against human SK-MEL-5 cells; in short: as §2
[22] = test system: UACC-62; experiment: Cytotoxicity against human UACC62 cells
In short: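 Five-dose in vitro screen across the full sixty-cell human tumour line panel. Three response parameters were derived from the dose-response data: GI50, TGI and LC50, expressed in μM/l.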

[23] = test system: UO-31; experiment: Cytotoxicity against human UO31 cells assessed as growth inhibition at 10 uM; details: read-out: GI
In short: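 Single-dose screen in a sixty-cell human tumour line panel; percent growth of treated cells relative to untreated was read and reported as percentage growth inhibition, shown as a mean graph. Compounds meeting the threshold inhibition criteria went on to five-dose testing.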

[24] = test system: MDA-MB-468; experiment: Cytotoxicity against human MDA-MB-468 cells; in short: as §2
[25] = read-out: LC50 (the source's name)

Question: For N#Cc1c(-c2ccccc2)nc(SCC2CO2)nc1N1CCOCC1 (configuration not stated), which zone of inhibition at 1000 µg/mL [1] is on record?
Answer: 18 mm

Question: What about the GI50 [2] of the same molecule?
Answer: 13.4 µM

Question: And the TGI [2]?
Answer: > 100 µM

Question: And the CC50 [2, 25]?
Answer: > 100 µM

Question: And the GI50 [3]?
Answer: 27.1 µM

Question: And the TGI [3]?
Answer: > 100 µM

Question: What about the CC50 [3, 25] of the same molecule?
Answer: > 100 µM

Question: What about the inhibition of growth at 10 µM [4] of the same molecule?
Answer: 63.9%

Question: What about the GI50 [5] of the same molecule?
Answer: 5.45 µM

Question: And the TGI [5]?
Answer: 98.3 µM

Question: What about the CC50 [5, 25] of the same molecule?
Answer: > 100 µM

Question: What about the GI50 [6] of the same molecule?
Answer: 10.1 µM

Question: What about the TGI [6] of the same molecule?
Answer: > 100 µM

Question: What about the CC50 [6, 25] of the same molecule?
Answer: > 100 µM

Question: And the inhibition of growth at 10 µM [7]?
Answer: 45.7%

Question: And the GI50 [8]?
Answer: 72.5 µM

Question: What about the TGI [8] of the same molecule?
Answer: > 100 µM

Question: What about the CC50 [8, 25] of the same molecule?
Answer: > 100 µM

Question: What about the GI50 [9] of the same molecule?
Answer: 36.8 µM

Question: What about the TGI [9] of the same molecule?
Answer: > 100 µM

Question: What about the CC50 [9, 25] of the same molecule?
Answer: > 100 µM

Question: And the GI50 [10]?
Answer: 84.5 µM

Question: And the TGI [10]?
Answer: > 100 µM

Question: And the CC50 [10, 25]?
Answer: > 100 µM

Question: What about the GI50 [11] of the same molecule?
Answer: 1.46 µM

Question: What about the TGI [11] of the same molecule?
Answer: 20.4 µM

Question: What about the CC50 [11, 25] of the same molecule?
Answer: > 100 µM

Question: And the inhibition of growth at 10 µM [12]?
Answer: 84.6%

Question: And the inhibition of growth at 10 µM [13]?
Answer: 115%

Question: And the inhibition of growth at 10 µM [14]?
Answer: 65.9%

Question: What about the inhibition of growth at 10 µM [15] of the same molecule?
Answer: 42.1%

Question: And the GI50 [16]?
Answer: 11.9 µM

Question: What about the TGI [16] of the same molecule?
Answer: > 100 µM

Question: And the CC50 [16, 25]?
Answer: > 100 µM

Question: What about the GI50 [17] of the same molecule?
Answer: 1.15 µM

Question: And the TGI [17]?
Answer: 6.09 µM

Question: What about the CC50 [17, 25] of the same molecule?
Answer: > 100 µM

Question: And the GI50 [18]?
Answer: 3.23 µM

Question: What about the TGI [18] of the same molecule?
Answer: > 100 µM

Question: And the CC50 [18, 25]?
Answer: > 100 µM

Question: And the GI50 [19]?
Answer: 11.8 µM

Question: And the TGI [19]?
Answer: > 100 µM

Question: What about the CC50 [19, 25] of the same molecule?
Answer: > 100 µM

Question: And the zone of inhibition at 1000 µg/mL [20]?
Answer: 22 mm

Question: And the GI50 [21]?
Answer: 17 µM

Question: What about the TGI [21] of the same molecule?
Answer: > 100 µM

Question: And the CC50 [21, 25]?
Answer: > 100 µM

Question: And the GI50 [22]?
Answer: 3.12 µM

Question: What about the TGI [22] of the same molecule?
Answer: 75.5 µM

Question: What about the CC50 [22, 25] of the same molecule?
Answer: > 100 µM

Question: And the inhibition of growth at 10 µM [23]?
Answer: 70.5%

Question: And the GI50 [24]?
Answer: 4.82 µM
